Results from different studies.
Lines come from different studies, so protocols differ.
Target: Mitogen-activated protein kinase kinase kinase 3 (MAP3K3, Homo sapiens, UniProt Q99759)
Sequence (Q99759 1-626, as in one of the studies): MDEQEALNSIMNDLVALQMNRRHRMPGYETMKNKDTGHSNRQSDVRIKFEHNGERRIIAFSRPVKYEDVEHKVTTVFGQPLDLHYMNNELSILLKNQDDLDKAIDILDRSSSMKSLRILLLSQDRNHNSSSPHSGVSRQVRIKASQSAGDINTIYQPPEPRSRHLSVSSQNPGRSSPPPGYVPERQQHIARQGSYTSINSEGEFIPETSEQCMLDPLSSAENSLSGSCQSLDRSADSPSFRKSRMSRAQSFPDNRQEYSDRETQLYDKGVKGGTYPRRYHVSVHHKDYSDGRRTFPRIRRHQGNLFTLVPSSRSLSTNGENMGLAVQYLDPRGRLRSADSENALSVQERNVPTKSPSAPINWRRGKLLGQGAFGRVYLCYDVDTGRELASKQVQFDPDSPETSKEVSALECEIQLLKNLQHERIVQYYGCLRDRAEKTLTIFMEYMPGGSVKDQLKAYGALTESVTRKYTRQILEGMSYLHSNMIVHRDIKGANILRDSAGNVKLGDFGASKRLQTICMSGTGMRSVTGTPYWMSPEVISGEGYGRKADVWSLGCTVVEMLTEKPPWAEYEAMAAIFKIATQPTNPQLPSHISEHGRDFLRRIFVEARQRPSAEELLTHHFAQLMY

Structure (SMILES)	test	setting	remaining binding [%]
CS(=O)(=O)NCC[C@H](NC(=O)c1cncc2c1cnn2-c1ccc(F)cc1)c1ccnc(S(C)(=O)=O)c1	cell-free assay, competition with immobilised ligand	1 µM	100
COc1ncc2cc3ccccc3nc2c1C#N	cell-free assay, competition with immobilised ligand	5 µM	95
F[C@@H]1CCN(c2nccc(-c3cnn4ncccc34)n2)C1	binding	1 µM	100
Nc1c(C(=O)NCc2ccc(C(=O)NCCCC3CCCCC3)cc2)cnn1-c1ccccc1	cell-free assay, competition with immobilised ligand	0.1 µM	100
C=CC(=O)N1CCC(C(=O)NCC(=O)N2CCN(c3nc(-c4cnc(N)nc4C(F)F)nc(N4CCOCC4)n3)CC2)CC1	binding, competition with immobilised ligand	1 µM	99
O=C(c1ccc(Nc2ncc(Cl)c(-c3cc4ccccc4s3)n2)cc1)N1CCC(N2CCCC2)CC1	binding, competition with immobilised ligand	1 µM	34
O=C(Nc1c[nH]nc1C(=O)NC1CCNCC1)c1cc(F)cc(F)c1	binding, competition with immobilised ligand	1 µM	89
Cc1cc(NC(=O)c2cccc(S(F)(F)(F)(F)F)c2)cc(-n2ccn3nc(-c4cccnc4)cc23)c1	cell-free assay, competition with immobilised ligand	1 µM	87.9
O=C(c1ccc(Nc2nccc(-c3cc4ccccc4s3)n2)cc1)N1CCC(N2CCCC2)CC1	binding, competition with immobilised ligand	1 µM	61
CC1CCCN1c1nccc(-c2cnn3ncccc23)n1 (stereo not shown)	binding	1 µM	97
Cc1c(NC(=O)c2cc(C(N)=O)nc3cc(F)ccc23)c(C(F)(F)F)nn1Cc1ccc(C(C)(C)C)cc1	cell-free assay, competition with immobilised ligand	1 µM	100
C[C@@H]1CCN(c2nccc(-c3cnn4ncccc34)n2)C1	binding	1 µM	80
O=C(Nc1cccnn1)N1CC(C/C=C/c2cncc(Oc3ccc(C(F)(F)F)cn3)n2)C1	cell-free assay, competition with immobilised ligand	1 µM	79
CN(C)c1nccc(-c2cnc3ncccn23)n1	binding	1 µM	44
c1cncc(-c2cccc(Nc3nccc(NC4CCCCC4)n3)c2)c1	binding, competition with immobilised ligand	10 µM	41
N[C@H]1CCN(c2nccc(-c3cnn4ncccc34)n2)C1	binding	1 µM	100
COc1cnc(Nc2cccc(S(N)(=O)=O)c2)nc1N1CCN(c2ccccc2)C(=O)C1	binding, competition with immobilised ligand	1 µM	84
CN(CCCC(F)(F)F)c1nccc(-c2cnn3ncccc23)n1	binding	1 µM	99
O=C(O)[C@H]1[C@H](Cn2nnc3ccccc3c2=O)CC[C@@H]1C(=O)c1ccc(OCCC2CCOCC2)cc1	cell-free assay, competition with immobilised ligand	1 µM	100
COc1ccnn2ncc(-c3ccnc(N(C)C)n3)c12	binding	1 µM	72
CN1CCN(c2cnc3c(C4CCN(C(=O)c5ccc(OC(F)(F)F)cc5N)CC4)ncnc3c2)CC1	cell-free assay, competition with immobilised ligand	1 µM	94
O=C(NCCCN1CCOCC1)c1ccc(Nc2nccc(-c3cc4ccccc4s3)n2)cc1	binding, competition with immobilised ligand	1 µM	65
